System: IMR-90 human lung fibroblasts
Test: Mammalian cell viability, Cell Titer Glo
Assay type: cell-based
Details: 1 μg mL^−1 doxorubicin
Procedure, shortened: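 IMR-90 fibroblasts from ATCC, grown in EMEM with 10% FBS and Pen-Strep at 37 °C, 5% CO2, split 1:3 at confluence. Seeded 20,000 cells/well and left overnight to adhere. Then treated 24 h or 48 h with 50 μM test compound (0.5% DMSO), 0.5% DMSO, 10% DMSO or doxorubicin hydrochloride (given as 1 μg mL−1 and 1.7 μM). CellTiter-Glo ATP luminescence, no-cell background. Percent death versus 0.5% DMSO.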

With `COc1cccc2c1C(=O)c1c(O)c3c(c(O)c1C2=O)C[C@@](O)(C(=O)CO)C[C@@H]3O[C@H]1C[C@H](N)[C@H](O)[C@H](C)O1` [doxorubicin] the cells dead (24 h) was 50% and the “cell death (in words)” value (48 h) was “near complete cell death”.

Source: PMC6457116 (ACS chemical biology, 2018)
